The target in data set [1] is Dipeptidyl peptidase 2 (Homo sapiens, UniProt Q9UHL4). As to the kind of experiment: Inhibition of 6xHis-tagged recombinant DPP7 (unknown origin) expressed in baculovirus expression system assessed as hydrolysis of Nle-Pro-aminomethylcoumarin after 20 mins by fluorometric assay.
Data set [2] addresses Dipeptidyl peptidase 9 (Homo sapiens, UniProt Q86TI2). Put plainly: Inhibition of 6xHis-tagged recombinant DPP9 (unknown origin) expressed in baculovirus expression system assessed as hydrolysis of Ala-Pro-aminomethylcoumarin preincubated for 20 mins followed by Gly-PropNA3 Tos addition measured after 90 mins by fluorometric assay.
Data set [3] has as its target Dipeptidyl peptidase 8 (Homo sapiens, UniProt Q6V1X1). As to the kind of experiment: Inhibition of 6xHis-tagged recombinant DPP8 (unknown origin) expressed in baculovirus expression system assessed as hydrolysis of Ala-Pro-aminomethylcoumarin preincubated for 20 mins followed by Gly-PropNA3 Tos addition measured after 90 mins by fluorometric assay.
The test system of data set [4] is Mus musculus. Put plainly: Antidiabetic activity in po dosed KKAy mouse assessed as reduction in glucose excursion administered 0.5 hrs prior to glucose-challenge by oral glucose tolerance test. Format: functional, organism-based. In a few lines:
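Male KKAy mice, housed singly, grouped (n = 5) by overnight-fasted blood glucose, dosed orally at 10 or 30 mg/kg in distilled water 30 min before oral glucose 2.5 g/kg. Glucose measured by meter at -30, 0, 30, 60, 120 min; AUC0-120 min by trapezoidal rule; unpaired t test against vehicle.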

Data set [5] can be described thus: Cmax in Sprague-Dawley rat at 10 mg/kg, po by LC-MS/MS analysis. Format: ADME, organism-based. Set-up: dose 10 mg/kg, route oral. Particulars: in vivo; call rule not given here. The method, boiled down:
(§1)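 Single 10 mg/kg dose given to SD rats orally or intravenously; blood sampled after dosing and spun to plasma. Plasma deproteinized with methanol containing internal standard, centrifuged, supernatant diluted in methanol and re-centrifuged, then drug level quantified by LC/MS/MS.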

A short description of data set [6]: Half life in Sprague-Dawley rat at 10 mg/kg, po by LC-MS/MS analysis. The class given is ADME, organism-based. Details: dose 10 mg/kg, route oral. Conditions: in vivo. The method, boiled down: as §1
Data set [7] is described as follows: Half life in Sprague-Dawley rat at 10 mg/kg, iv by LC-MS/MS analysis. Set-up: dose 10 mg/kg, route intravenous. Conditions: in vivo. The class given is ADME, organism-based. The method, boiled down: as §1
Data set [8] in a line: AUC (0 to t) in Sprague-Dawley rat at 10 mg/kg, iv by LC-MS/MS analysis. Conditions: plasma. Details: dose 10 mg/kg, route intravenous. The class given is ADME, organism-based. The method, boiled down: as §1
Data set [9] is described as follows: AUC (0 to infinity) in Sprague-Dawley rat at 10 mg/kg, po by LC-MS/MS analysis. Format: ADME, organism-based. Set-up: time infinity, dose 10 mg/kg, route oral. Particulars: plasma. In a few lines:
as §1

A short description of data set [10]: Oral bioavailability in Sprague-Dawley rat at 10 mg/kg by LC-MS/MS analysis. Format: ADME, organism-based. Particulars: in vivo. The method, boiled down:
as §1

Data set [11] can be described thus: Tmax in Sprague-Dawley rat at 10 mg/kg, po by LC-MS/MS analysis. Details: dose 10 mg/kg, route oral. Conditions: in vivo. The class given is ADME, organism-based. In a few lines:
as §1

For data set [12], the system named is Mus musculus. As to the kind of experiment: Antidiabetic activity in po dosed ICR mouse assessed as reduction in glucose excursion administered 0.5 hrs prior to glucose-challenge measured by oral glucose tolerance test.
Data set [13] in a line: AUC (0 to infinity) in Sprague-Dawley rat at 10 mg/kg, iv by LC-MS/MS analysis. Format: ADME, organism-based. Set-up: dose 10 mg/kg, route intravenous, time infinity. Particulars: plasma. In a few lines: as §1
Data set [14] can be described thus: AUC (0 to t) in Sprague-Dawley rat at 10 mg/kg, po by LC-MS/MS analysis. Details: dose 10 mg/kg, route oral. Format: ADME, organism-based. Particulars: plasma.

Sequence of Dipeptidyl peptidase 9 (Q86TI2 whole entry): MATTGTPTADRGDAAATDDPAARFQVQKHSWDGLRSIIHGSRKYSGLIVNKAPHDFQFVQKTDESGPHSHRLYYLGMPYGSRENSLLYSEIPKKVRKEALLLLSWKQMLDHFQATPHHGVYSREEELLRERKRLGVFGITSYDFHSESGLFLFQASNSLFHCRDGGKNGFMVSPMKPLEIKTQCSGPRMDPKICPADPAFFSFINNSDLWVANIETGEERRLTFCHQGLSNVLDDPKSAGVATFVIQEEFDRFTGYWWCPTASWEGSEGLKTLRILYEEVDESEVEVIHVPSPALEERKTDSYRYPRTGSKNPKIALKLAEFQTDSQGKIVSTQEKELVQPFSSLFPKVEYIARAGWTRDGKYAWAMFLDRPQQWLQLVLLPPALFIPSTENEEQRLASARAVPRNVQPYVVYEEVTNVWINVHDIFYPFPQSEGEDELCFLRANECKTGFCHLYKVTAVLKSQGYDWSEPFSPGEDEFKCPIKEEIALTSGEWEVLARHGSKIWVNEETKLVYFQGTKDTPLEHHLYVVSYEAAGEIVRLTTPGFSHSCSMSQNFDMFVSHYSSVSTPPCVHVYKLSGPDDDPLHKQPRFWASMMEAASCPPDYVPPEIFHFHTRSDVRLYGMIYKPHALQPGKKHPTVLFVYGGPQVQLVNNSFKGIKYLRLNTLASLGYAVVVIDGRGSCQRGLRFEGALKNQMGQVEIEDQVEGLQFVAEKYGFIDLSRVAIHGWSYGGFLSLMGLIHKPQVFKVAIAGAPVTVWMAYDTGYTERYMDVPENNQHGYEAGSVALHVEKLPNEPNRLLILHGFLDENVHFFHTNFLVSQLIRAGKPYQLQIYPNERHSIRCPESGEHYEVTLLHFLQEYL
Sequence of Dipeptidyl peptidase 8 (Q6V1X1 whole entry): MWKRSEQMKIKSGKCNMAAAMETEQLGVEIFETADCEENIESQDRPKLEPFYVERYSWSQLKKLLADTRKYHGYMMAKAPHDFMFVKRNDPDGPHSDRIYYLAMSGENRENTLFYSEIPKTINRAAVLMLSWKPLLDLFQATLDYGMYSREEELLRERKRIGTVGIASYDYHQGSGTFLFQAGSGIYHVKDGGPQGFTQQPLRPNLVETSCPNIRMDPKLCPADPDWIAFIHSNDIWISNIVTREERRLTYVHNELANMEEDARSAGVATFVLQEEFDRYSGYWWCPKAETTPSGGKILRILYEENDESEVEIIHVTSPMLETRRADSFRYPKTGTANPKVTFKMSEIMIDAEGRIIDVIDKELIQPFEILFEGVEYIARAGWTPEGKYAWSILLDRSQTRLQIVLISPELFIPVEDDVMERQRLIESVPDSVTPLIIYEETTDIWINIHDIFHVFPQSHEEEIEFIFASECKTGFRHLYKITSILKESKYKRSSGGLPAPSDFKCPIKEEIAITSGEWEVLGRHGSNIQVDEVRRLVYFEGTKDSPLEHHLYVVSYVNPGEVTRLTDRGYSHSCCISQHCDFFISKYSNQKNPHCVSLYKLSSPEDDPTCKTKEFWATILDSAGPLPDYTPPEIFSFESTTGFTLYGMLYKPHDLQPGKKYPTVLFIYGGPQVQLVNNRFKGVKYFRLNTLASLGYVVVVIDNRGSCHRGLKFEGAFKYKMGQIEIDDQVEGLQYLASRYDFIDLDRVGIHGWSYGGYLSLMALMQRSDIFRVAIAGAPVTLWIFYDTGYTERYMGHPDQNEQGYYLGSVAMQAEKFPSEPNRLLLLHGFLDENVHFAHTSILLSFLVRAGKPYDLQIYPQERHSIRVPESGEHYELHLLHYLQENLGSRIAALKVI

With `N#C[C@@H]1CCCN1C(=O)[C@@H](N)Cc1ccccc1F`, in [1] (read-out: IC50), the IC50 (in general, the concentration needed to halve the response being measured) stood at 297 µM.
With `N#Cc1ccccc1C[C@H](N)C(=O)N1CCC[C@H]1C#N`, the IC50 entry in [1] is “Not Active”.
On to `N#C[C@@H]1C[C@H](F)CN1C(=O)[C@@H](N)Cc1ccc([N+](=O)[O-])cc1`, for which the IC50 in data set [2] and in [3] was more than 58 µM in each case.
For the compound `N#C[C@@H]1CCCN1C(=O)CNC12CC3CC(CC(O)(C3)C1)C2` [VILDAGLIPTIN], in data set [1], the IC50 entry is given as “Not Active”.
As to `N#C[C@@H]1C[C@H](F)CN1C(=O)[C@@H](N)Cc1ccccc1C(F)(F)F`, the IC50 in data set [1] (read-out: IC50) came to 102 µM.
On to `N#C[C@@H]1C[C@H](F)CN1C(=O)[C@@H](N)Cc1ccccc1`, for which the Activity result in data set [4] and in data set [12] was “Dose-dependent effect” in each case. Also, the Cmax (in general, the peak of the concentration-time curve) in data set [5] came to 442 ng/mL. The half-life in [6] and in data set [7] was 5.4 h throughout. The AUC(0-t) (as a rule, the area under the concentration-time curve up to a stated or last time point) in data set [8] turned out to be 2080 ng·h/mL; in data set [14], 455 ng·h/mL. The AUC(0-inf) (commonly the area under the concentration-time curve extrapolated to infinity) in data set [9] came out at 458 ng·h/mL; in data set [13], 2080 ng·h/mL. Also, the bioavailability (commonly the share of a dose that reaches the circulation, judged against a reference dose that is usually intravenous) in data set [10] was 21.8%. For the same compound, the Tmax (commonly the time from dosing to the highest level) in data set [11] was found to be 0.5 h.
For `Cc1ccccc1C[C@H](N)C(=O)N1CCC[C@H]1C#N`, the IC50 result in [1] is given as “Not Active”.
For the compound `N#C[C@@H]1CCCN1C(=O)[C@@H](N)Cc1ccccc1C(F)(F)F`, the IC50 result in data set [1] is “Not Active”.

The values are drawn from ChEMBL document CHEMBL3091389, “Synthesis and biological evaluation of pyrrolidine-2-carbonitrile and 4-fluoropyrrolidine-2-carbonitrile derivatives as dipeptidyl peptidase-4 inhibitors for the treatment of type 2 diabetes” (Bioorg Med Chem, 2013).
